Laboratory results taken from ChEMBL document CHEMBL4433213, “Investigation on 2',3'-O-Substituted ATP Derivatives and Analogs as Novel P2X3 Receptor Antagonists” (ACS Med Chem Lett, 2019).
pIC50: −log10 of the molar value.

Tests used:
P2X purinoceptor 4 = molecular target: T1, P2X purinoceptor 4 (Homo sapiens, UniProt Q99571); test: Antagonist activity at human P2X4R transfected in human 1321N1 cells assessed as inhibition of ATP-induced calcium influx; assay type: cell-based
T1 sequence (Q99571 whole entry): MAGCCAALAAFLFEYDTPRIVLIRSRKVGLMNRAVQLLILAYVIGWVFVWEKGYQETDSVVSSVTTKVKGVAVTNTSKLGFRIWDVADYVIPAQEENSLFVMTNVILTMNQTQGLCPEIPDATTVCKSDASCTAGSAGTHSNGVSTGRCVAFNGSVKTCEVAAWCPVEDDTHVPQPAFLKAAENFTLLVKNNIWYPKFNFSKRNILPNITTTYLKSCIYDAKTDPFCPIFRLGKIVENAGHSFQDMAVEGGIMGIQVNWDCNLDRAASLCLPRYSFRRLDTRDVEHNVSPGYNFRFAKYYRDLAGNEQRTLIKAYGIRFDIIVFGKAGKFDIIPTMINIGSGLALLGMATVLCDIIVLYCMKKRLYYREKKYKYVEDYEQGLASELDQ
In short: (§1)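 1321N1 astrocytoma cells stably expressing human P2X1, P2X2, P2X3 or P2X4 receptor. Calcium influx was induced by ATP at the EC80 for each subtype. Results are given as IC50 (μM) or % inhibition at the indicated concentration.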

P2X purinoceptor 3 [1] = molecular target: T2, P2X purinoceptor 3 (Mus musculus, UniProt Q3UR32); test: Antagonist activity at P2X3R in mouse TG sensory neurons assessed as inhibition of P2X3R agonist alpha,beta-meATP-induced current at -65 mV holding potential by whole cell voltage clamp method
T2 sequence (Q3UR32 whole entry): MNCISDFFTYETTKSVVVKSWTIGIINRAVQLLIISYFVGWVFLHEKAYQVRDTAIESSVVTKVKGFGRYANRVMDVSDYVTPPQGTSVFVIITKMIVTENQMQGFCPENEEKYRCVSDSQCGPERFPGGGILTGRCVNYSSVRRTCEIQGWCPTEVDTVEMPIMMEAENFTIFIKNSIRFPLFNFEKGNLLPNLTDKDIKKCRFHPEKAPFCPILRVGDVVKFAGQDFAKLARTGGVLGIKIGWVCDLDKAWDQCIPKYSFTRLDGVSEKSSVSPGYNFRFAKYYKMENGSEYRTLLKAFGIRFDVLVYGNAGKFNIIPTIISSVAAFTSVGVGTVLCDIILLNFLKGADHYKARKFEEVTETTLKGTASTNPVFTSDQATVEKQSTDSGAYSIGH
In short: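 Mouse trigeminal sensory neurons were recorded by whole-cell patch clamp. Test compound (0.001–10 μM) was applied before 10 μM α,β-meATP, and inhibition of the agonist-evoked P2X3 current was measured. IC50 was taken from concentration–inhibition curves. N = 5–6 cells.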

P2X purinoceptor 3 [2] = molecular target: T3, P2X purinoceptor 3 (Homo sapiens, UniProt P56373); test: Antagonist activity at human P2X3R transfected in human 1321N1 cells assessed as inhibition of ATP-induced calcium influx; assay type: cell-based; in short: as §1
T3 sequence (P56373 whole entry): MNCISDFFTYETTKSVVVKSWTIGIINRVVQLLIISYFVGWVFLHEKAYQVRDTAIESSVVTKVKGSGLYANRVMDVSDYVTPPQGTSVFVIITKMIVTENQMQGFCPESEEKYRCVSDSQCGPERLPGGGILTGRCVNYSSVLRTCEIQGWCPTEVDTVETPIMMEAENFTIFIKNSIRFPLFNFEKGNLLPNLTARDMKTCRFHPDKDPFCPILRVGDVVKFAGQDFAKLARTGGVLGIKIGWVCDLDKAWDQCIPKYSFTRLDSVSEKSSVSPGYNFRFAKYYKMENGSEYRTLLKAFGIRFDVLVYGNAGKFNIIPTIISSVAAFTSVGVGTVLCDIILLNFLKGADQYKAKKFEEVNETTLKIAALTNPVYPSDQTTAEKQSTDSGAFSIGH

P2X purinoceptor 7 = molecular target: T4, P2X purinoceptor 7 (Homo sapiens, UniProt Q99572); test: Antagonist activity at human P2X7R transfected in human 1321N1 cells assessed as inhibition of Bz-ATP-induced calcium influx; assay type: cell-based
T4 sequence (Q99572 whole entry): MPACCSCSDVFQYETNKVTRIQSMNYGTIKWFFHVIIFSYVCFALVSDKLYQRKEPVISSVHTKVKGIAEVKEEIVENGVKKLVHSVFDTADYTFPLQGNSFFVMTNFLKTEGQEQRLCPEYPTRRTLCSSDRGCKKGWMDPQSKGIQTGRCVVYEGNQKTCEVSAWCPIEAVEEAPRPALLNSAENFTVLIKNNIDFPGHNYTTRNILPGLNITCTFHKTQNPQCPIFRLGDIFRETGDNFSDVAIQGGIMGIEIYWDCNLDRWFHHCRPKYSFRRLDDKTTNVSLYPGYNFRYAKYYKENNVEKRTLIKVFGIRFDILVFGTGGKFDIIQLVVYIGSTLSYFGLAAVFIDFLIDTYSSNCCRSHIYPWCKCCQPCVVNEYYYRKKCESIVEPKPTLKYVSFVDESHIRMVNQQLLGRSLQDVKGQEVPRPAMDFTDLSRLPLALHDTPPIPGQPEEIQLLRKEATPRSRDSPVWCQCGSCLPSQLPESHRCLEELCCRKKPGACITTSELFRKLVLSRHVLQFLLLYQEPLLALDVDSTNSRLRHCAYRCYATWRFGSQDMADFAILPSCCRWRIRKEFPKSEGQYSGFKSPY

P2X purinoceptor 1 = molecular target: T5, P2X purinoceptor 1 (Homo sapiens, UniProt P51575); test: Antagonist activity at human P2X1R transfected in human 1321N1 cells assessed as inhibition of ATP-induced calcium influx; assay type: cell-based; in short: as §1
T5 sequence (P51575 whole entry): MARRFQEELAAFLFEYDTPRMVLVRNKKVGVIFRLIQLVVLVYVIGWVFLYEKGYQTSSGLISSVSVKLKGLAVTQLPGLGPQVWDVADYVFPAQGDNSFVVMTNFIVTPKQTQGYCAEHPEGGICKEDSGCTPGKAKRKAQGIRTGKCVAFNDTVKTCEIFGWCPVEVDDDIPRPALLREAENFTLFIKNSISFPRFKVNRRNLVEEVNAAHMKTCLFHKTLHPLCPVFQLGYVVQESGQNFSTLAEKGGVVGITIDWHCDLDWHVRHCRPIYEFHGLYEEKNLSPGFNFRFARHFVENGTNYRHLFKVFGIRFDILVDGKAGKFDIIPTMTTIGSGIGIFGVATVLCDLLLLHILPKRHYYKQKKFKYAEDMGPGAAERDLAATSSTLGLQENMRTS

P2X purinoceptor 2 = molecular target: T6, P2X purinoceptor 2 (Homo sapiens, UniProt Q9UBL9); test: Antagonist activity at human P2X2R transfected in human 1321N1 cells assessed as inhibition of ATP-induced calcium influx; assay type: cell-based; in short: as §1
T6 sequence (Q9UBL9 whole entry): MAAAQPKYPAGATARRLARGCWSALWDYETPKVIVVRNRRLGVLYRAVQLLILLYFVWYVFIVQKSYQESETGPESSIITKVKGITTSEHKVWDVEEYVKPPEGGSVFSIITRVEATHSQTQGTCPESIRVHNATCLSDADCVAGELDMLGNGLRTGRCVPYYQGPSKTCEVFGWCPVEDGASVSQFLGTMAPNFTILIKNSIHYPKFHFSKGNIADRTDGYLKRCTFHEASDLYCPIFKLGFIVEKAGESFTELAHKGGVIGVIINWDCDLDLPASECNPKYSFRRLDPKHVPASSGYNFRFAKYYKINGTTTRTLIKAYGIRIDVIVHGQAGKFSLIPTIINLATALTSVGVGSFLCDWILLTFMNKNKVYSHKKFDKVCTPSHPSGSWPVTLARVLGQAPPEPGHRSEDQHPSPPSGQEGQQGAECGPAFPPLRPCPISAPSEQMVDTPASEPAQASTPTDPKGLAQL

[3] = molecular target: T7, P2X purinoceptor 7 (Homo sapiens) (UniProt Q99572); test: Antagonist activity at human P2X7R transfected in human 1321N1 cells assessed as inhibition of Bz-ATP-induced calcium influx relative to control; assay type: cell-based; conditions: concentration not given here
T7 sequence (whole entry): T4 sequence (Q99572 whole entry)

[4] = molecular target: T8, P2X purinoceptor 2 (Homo sapiens) (UniProt Q9UBL9); test: Antagonist activity at human P2X2R transfected in human 1321N1 cells assessed as inhibition of ATP-induced calcium influx relative to control; assay type: cell-based; conditions: concentration not given here; in short: as §1
T8 sequence (whole entry): T6 sequence (Q9UBL9 whole entry)

[5] = molecular target: T9, P2X purinoceptor 1 (Homo sapiens) (UniProt P51575); test: Antagonist activity at human P2X1R transfected in human 1321N1 cells assessed as inhibition of ATP-induced calcium influx relative to control; assay type: cell-based; conditions: concentration not given here; in short: as §1
T9 sequence (whole entry): T5 sequence (P51575 whole entry)

[6] = molecular target: T10, P2X purinoceptor 3 (Homo sapiens) (UniProt P56373); test: Antagonist activity at human P2X3R transfected in human 1321N1 cells assessed as inhibition of ATP-induced calcium influx relative to control; assay type: cell-based; conditions: concentration not given here; in short: as §1
T10 sequence (whole entry): T3 sequence (P56373 whole entry)

[7] = molecular target: T11, P2X purinoceptor 4 (Homo sapiens) (UniProt Q99571); test: Antagonist activity at human P2X4R transfected in human 1321N1 cells assessed as inhibition of ATP-induced calcium influx relative to control; assay type: cell-based; conditions: concentration not given here; in short: as §1
T11 sequence (whole entry): T1 sequence (Q99571 whole entry)

Homo sapiens [8] = species on record: Homo sapiens; test: Selectivity ratio of IC50 for human P2X4R transfected in human […] 1321N1 cells to IC50 for human transfected in human 1321N1 cells; assay type: cell-based
Homo sapiens [9] = species on record: Homo sapiens; test: Selectivity ratio of IC50 for human P2X7R transfected in human […] 1321N1 cells to IC50 for human transfected in human 1321N1 cells; assay type: cell-based
Homo sapiens [10] = species on record: Homo sapiens; test: Selectivity ratio of IC50 for human P2X1R transfected in human […] 1321N1 cells to IC50 for human transfected in human 1321N1 cells; assay type: cell-based

| SMILES | pIC50 (P2X purinoceptor 4) | pIC50 (P2X purinoceptor 3 [1]) | pIC50 (P2X purinoceptor 3 [2]) | pIC50 (P2X purinoceptor 7) | pIC50 (P2X purinoceptor 1) | pIC50 (P2X purinoceptor 2) | inhibition [3] [%] | inhibition [4] [%] | inhibition [5] [%] | inhibition [6] [%] | inhibition [7] [%] | Ratio IC50 (Homo sapiens [8]) | Ratio IC50 (Homo sapiens [9]) | Ratio IC50 (Homo sapiens [10]) |
| --- | --- | --- | --- | --- | --- | --- | --- | --- | --- | --- | --- | --- | --- | --- |
| Nc1ncnc2c1ncn2[C@@H]1O[C@H](COP(=O)(O)OP(=O)(O)OP(=O)(O)O)[C@H]2O[C@H](c3ccccc3)O[C@H]21 | 4.91 | 6.68 | 5.23 | < 4.00 | < 4.00 | < 4.00 | 21 | 16 | 27 | – | – | – | – | – |
| CC1(C)O[C@@H]2[C@H](O1)[C@@H](C(=O)N[C@@H](CCC(=O)O)C(=O)O)O[C@H]2n1cnc2c(N)ncnc21 | < 4.00 | – | < 4.00 | < 4.52 | < 4.00 | < 4.00 | -9 | 6 | 21 | 15 | -6 | – | – | – |
| Nc1ncnc2c1ncn2[C@@H]1O[C@H](COP(=O)(O)OP(=O)(O)OP(=O)(O)O)[C@H]2O[C@@H](c3ccccc3)O[C@H]21 | 4.96 | 7.09 | 6.21 | 5.07 | ≤ 5.00 | < 4.00 | – | 18 | 44 | – | – | 14 | 18 | – |
| Nc1ncnc2c1ncn2[C@@H]1O[C@H](COP(=O)(O)OP(=O)(O)OP(=O)(O)O)[C@H]2OC3(CCCCC3)O[C@H]21 | 4.53 | 7.08 | 6.05 | < 4.00 | 5.09 | < 4.00 | 30 | 20 | – | – | – | – | – | 10 |
| CC1(C)O[C@@H]2[C@H](O1)[C@@H](COC(=O)c1cc(C(=O)O)c(C(=O)O)cc1C(=O)O)O[C@H]2n1cnc2c(N)ncnc21 | < 4.52 | – | ≤ 4.00 | < 4.52 | < 5.00 | < 5.00 | – | 30 | 13 | 56 | 35 | – | – | – |
